ChEMBL document CHEMBL5058577, “EUbOPEN Chemogenomics Library 2 (Multiplex)” (2022)

System: HEK-293T
Assay: Multiplex assay against HEK293T
Format: toxicity, cell-based
Details: human
How it was run: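 Live cells were stained at seeding with Hoechst33342, BioTracker Green Microtubule Cytoskeleton Dye, MitoTracker Red and Annexin V Alexa Fluor 680, then imaged on a CQ1 microscope at 37°C and 5% CO2 after compound addition. CellPathfinder machine-learning gating split cells into Hoechst high-intensity objects or normal cells. Normal cells were split into healthy, pyknosed or fragmented nuclei, and pyknosed cells into mitotic or apoptotic. Tubulin, mitochondrial-mass and membrane-permeability phenotypes are per cents of healthy-nucleus cells.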

[1] = 12 h, 1 µM, compound concentration 1 uM, replicate 1
[2] = 12 h, 1 µM, compound concentration 1 uM, replicate 2
[3] = 12 h, 10 µM, compound concentration 10 uM, replicate 1
[4] = 12 h, 10 µM, compound concentration 10 uM, replicate 2
[5] = 24 h, 1 µM, compound concentration 1 uM, replicate 1
[6] = 24 h, 1 µM, compound concentration 1 uM, replicate 2
[7] = 24 h, 10 µM, compound concentration 10 uM, replicate 1
[8] = 24 h, 10 µM, compound concentration 10 uM, replicate 2
[9] = 48 h, 1 µM, compound concentration 1 uM, replicate 1
[10] = 48 h, 1 µM, compound concentration 1 uM, replicate 2
[11] = 48 h, 10 µM, compound concentration 10 uM, replicate 1
[12] = 48 h, 10 µM, compound concentration 10 uM, replicate 2

CCOc1c2c(c(OCC)c3ncccc13)CN(c1ccc(CS(=O)(=O)NC(=O)Cc3ccccc3OC)cc1C)C2=O
Population Apoptotic (%) [1]: 33%
Population Fragmented Nuclei (%) [1]: 3%
Population Healthy Nuclei (%) [1]: 81%
Population Hoechst High Intensity Objects (%) [1]: 6%
Population Membrane Permeable-Phenotype (%) [1]: 0%
Population Mitochondria Different-Phenotype (%) [1]: 43%
Population Mitotic Cells (%) [1]: 66%
Population Normal (%) [1]: 93%
Population Pyknosed Nuclei (%) [1]: 14%
Population Tubulin-Different-Phenotype (%) [1]: 31%
Total Cell Count [1]: 356
Population Apoptotic (%) [2]: 35%
Population Fragmented Nuclei (%) [2]: 5%
Population Healthy Nuclei (%) [2]: 82%
Population Hoechst High Intensity Objects (%) [2]: 5%
Population Mitochondria Different-Phenotype (%) [2]: 54%
Population Mitotic Cells (%) [2]: 64%
Population Normal (%) [2]: 94%
Population Pyknosed Nuclei (%) [2]: 12%
Population Tubulin-Different-Phenotype (%) [2]: 16%
Total Cell Count [2]: 355
Population Apoptotic (%) [3]: 45%
Population Fragmented Nuclei (%) [3]: 9%
Population Healthy Nuclei (%) [3]: 78%
Population Hoechst High Intensity Objects (%) [3]: 4%
Population Membrane Permeable-Phenotype (%) [3]: 0%
Population Mitochondria Different-Phenotype (%) [3]: 49%
Population Mitotic Cells (%) [3]: 54%
Population Normal (%) [3]: 95%
Population Pyknosed Nuclei (%) [3]: 12%
Population Tubulin-Different-Phenotype (%) [3]: 34%
Total Cell Count [3]: 367
Population Apoptotic (%) [4]: 53%
Population Fragmented Nuclei (%) [4]: 7%
Population Healthy Nuclei (%) [4]: 76%
Population Hoechst High Intensity Objects (%) [4]: 9%
Population Mitochondria Different-Phenotype (%) [4]: 72%
Population Mitotic Cells (%) [4]: 46%
Population Normal (%) [4]: 90%
Population Pyknosed Nuclei (%) [4]: 16%
Population Tubulin-Different-Phenotype (%) [4]: 29%
Total Cell Count [4]: 362
Population Apoptotic (%) [5]: 35%
Population Fragmented Nuclei (%) [5]: 11%
Population Healthy Nuclei (%) [5]: 73%
Population Hoechst High Intensity Objects (%) [5]: 5%
Population Membrane Permeable-Phenotype (%) [5]: 0%
Population Mitochondria Different-Phenotype (%) [5]: 28%
Population Mitotic Cells (%) [5]: 64%
Population Normal (%) [5]: 94%
Population Pyknosed Nuclei (%) [5]: 14%
Population Tubulin-Different-Phenotype (%) [5]: 20%
Total Cell Count [5]: 462
Population Apoptotic (%) [6]: 27%
Population Fragmented Nuclei (%) [6]: 5%
Population Healthy Nuclei (%) [6]: 85%
Population Hoechst High Intensity Objects (%) [6]: 3%
Population Mitochondria Different-Phenotype (%) [6]: 27%
Population Mitotic Cells (%) [6]: 72%
Population Normal (%) [6]: 96%
Population Pyknosed Nuclei (%) [6]: 8%
Population Tubulin-Different-Phenotype (%) [6]: 10%
Total Cell Count [6]: 473
Population Apoptotic (%) [7]: 18%
Population Fragmented Nuclei (%) [7]: 10%
Population Healthy Nuclei (%) [7]: 75%
Population Hoechst High Intensity Objects (%) [7]: 4%
Population Membrane Permeable-Phenotype (%) [7]: 0%
Population Mitochondria Different-Phenotype (%) [7]: 36%
Population Mitotic Cells (%) [7]: 81%
Population Normal (%) [7]: 95%
Population Pyknosed Nuclei (%) [7]: 14%
Population Tubulin-Different-Phenotype (%) [7]: 28%
Total Cell Count [7]: 446
Population Apoptotic (%) [8]: 32%
Population Fragmented Nuclei (%) [8]: 8%
Population Healthy Nuclei (%) [8]: 82%
Population Hoechst High Intensity Objects (%) [8]: 8%
Population Membrane Permeable-Phenotype (%) [8]: 1%
Population Mitochondria Different-Phenotype (%) [8]: 49%
Population Mitotic Cells (%) [8]: 67%
Population Normal (%) [8]: 91%
Population Pyknosed Nuclei (%) [8]: 9%
Population Tubulin-Different-Phenotype (%) [8]: 17%
Total Cell Count [8]: 481
Population Apoptotic (%) [9]: 29%
Population Fragmented Nuclei (%) [9]: 13%
Population Healthy Nuclei (%) [9]: 79%
Population Hoechst High Intensity Objects (%) [9]: 3%
Population Membrane Permeable-Phenotype (%) [9]: 0%
Population Mitochondria Different-Phenotype (%) [9]: 20%
Population Mitotic Cells (%) [9]: 70%
Population Normal (%) [9]: 96%
Population Pyknosed Nuclei (%) [9]: 6%
Population Tubulin-Different-Phenotype (%) [9]: 13%
Total Cell Count [9]: 822
Population Apoptotic (%) [10]: 33%
Population Fragmented Nuclei (%) [10]: 11%
Population Healthy Nuclei (%) [10]: 83%
Population Hoechst High Intensity Objects (%) [10]: 1%
Population Mitochondria Different-Phenotype (%) [10]: 14%
Population Mitotic Cells (%) [10]: 66%
Population Normal (%) [10]: 98%
Population Pyknosed Nuclei (%) [10]: 5%
Population Tubulin-Different-Phenotype (%) [10]: 7%
Total Cell Count [10]: 770
Population Apoptotic (%) [11]: 41%
Population Fragmented Nuclei (%) [11]: 13%
Population Healthy Nuclei (%) [11]: 78%
Population Hoechst High Intensity Objects (%) [11]: 4%
Population Membrane Permeable-Phenotype (%) [11]: 1%
Population Mitochondria Different-Phenotype (%) [11]: 32%
Population Mitotic Cells (%) [11]: 58%
Population Normal (%) [11]: 95%
Population Pyknosed Nuclei (%) [11]: 8%
Population Tubulin-Different-Phenotype (%) [11]: 16%
Total Cell Count [11]: 631
Population Apoptotic (%) [12]: 33%
Population Fragmented Nuclei (%) [12]: 12%
Population Healthy Nuclei (%) [12]: 81%
Population Hoechst High Intensity Objects (%) [12]: 3%
Population Membrane Permeable-Phenotype (%) [12]: 0%
Population Mitochondria Different-Phenotype (%) [12]: 22%
Population Mitotic Cells (%) [12]: 66%
Population Normal (%) [12]: 96%
Population Pyknosed Nuclei (%) [12]: 6%
Population Tubulin-Different-Phenotype (%) [12]: 11%
Total Cell Count [12]: 724

COc1cc(C(=O)N(CCCc2ccccc2)Cc2ccc(CC(=O)O)cc2)cc(OC)c1C
Population Apoptotic (%) [1]: 45%
Population Fragmented Nuclei (%) [1]: 7%
Population Healthy Nuclei (%) [1]: 82%
Population Hoechst High Intensity Objects (%) [1]: 5%
Population Membrane Permeable-Phenotype (%) [1]: 0%
Population Mitochondria Different-Phenotype (%) [1]: 47%
Population Mitotic Cells (%) [1]: 55%
Population Normal (%) [1]: 94%
Population Pyknosed Nuclei (%) [1]: 10%
Population Tubulin-Different-Phenotype (%) [1]: 31%
Total Cell Count [1]: 395
Population Apoptotic (%) [2]: 44%
Population Fragmented Nuclei (%) [2]: 6%
Population Healthy Nuclei (%) [2]: 84%
Population Hoechst High Intensity Objects (%) [2]: 4%
Population Mitochondria Different-Phenotype (%) [2]: 50%
Population Normal (%) [2]: 95%
Population Pyknosed Nuclei (%) [2]: 9%
Population Tubulin-Different-Phenotype (%) [2]: 19%
Total Cell Count [2]: 410
Population Apoptotic (%) [3]: 30%
Population Fragmented Nuclei (%) [3]: 6%
Population Healthy Nuclei (%) [3]: 77%
Population Hoechst High Intensity Objects (%) [3]: 8%
Population Membrane Permeable-Phenotype (%) [3]: 1%
Population Mitochondria Different-Phenotype (%) [3]: 46%
Population Mitotic Cells (%) [3]: 70%
Population Normal (%) [3]: 91%
Population Pyknosed Nuclei (%) [3]: 15%
Population Tubulin-Different-Phenotype (%) [3]: 52%
Total Cell Count [3]: 431
Population Apoptotic (%) [4]: 47%
Population Fragmented Nuclei (%) [4]: 4%
Population Healthy Nuclei (%) [4]: 82%
Population Hoechst High Intensity Objects (%) [4]: 6%
Population Membrane Permeable-Phenotype (%) [4]: 0%
Population Mitochondria Different-Phenotype (%) [4]: 67%
Population Mitotic Cells (%) [4]: 52%
Population Normal (%) [4]: 93%
Population Pyknosed Nuclei (%) [4]: 13%
Population Tubulin-Different-Phenotype (%) [4]: 44%
Total Cell Count [4]: 438
Population Apoptotic (%) [5]: 32%
Population Fragmented Nuclei (%) [5]: 7%
Population Healthy Nuclei (%) [5]: 78%
Population Hoechst High Intensity Objects (%) [5]: 5%
Population Membrane Permeable-Phenotype (%) [5]: 0%
Population Mitochondria Different-Phenotype (%) [5]: 27%
Population Mitotic Cells (%) [5]: 67%
Population Normal (%) [5]: 94%
Population Pyknosed Nuclei (%) [5]: 14%
Population Tubulin-Different-Phenotype (%) [5]: 15%
Total Cell Count [5]: 483
Population Apoptotic (%) [6]: 48%
Population Healthy Nuclei (%) [6]: 82%
Population Hoechst High Intensity Objects (%) [6]: 3%
Population Mitochondria Different-Phenotype (%) [6]: 26%
Population Mitotic Cells (%) [6]: 51%
Population Normal (%) [6]: 96%
Population Pyknosed Nuclei (%) [6]: 9%
Population Tubulin-Different-Phenotype (%) [6]: 10%
Total Cell Count [6]: 507
Population Apoptotic (%) [7]: 34%
Population Fragmented Nuclei (%) [7]: 7%
Population Healthy Nuclei (%) [7]: 80%
Population Hoechst High Intensity Objects (%) [7]: 7%
Population Membrane Permeable-Phenotype (%) [7]: 0%
Population Mitochondria Different-Phenotype (%) [7]: 39%
Population Mitotic Cells (%) [7]: 65%
Population Normal (%) [7]: 92%
Population Pyknosed Nuclei (%) [7]: 12%
Population Tubulin-Different-Phenotype (%) [7]: 43%
Total Cell Count [7]: 549
Population Apoptotic (%) [8]: 42%
Population Healthy Nuclei (%) [8]: 79%
Population Hoechst High Intensity Objects (%) [8]: 6%
Population Mitochondria Different-Phenotype (%) [8]: 50%
Population Mitotic Cells (%) [8]: 57%
Population Normal (%) [8]: 93%
Population Tubulin-Different-Phenotype (%) [8]: 38%
Total Cell Count [8]: 526
Population Apoptotic (%) [9]: 30%
Population Fragmented Nuclei (%) [9]: 12%
Population Healthy Nuclei (%) [9]: 77%
Population Hoechst High Intensity Objects (%) [9]: 1%
Population Membrane Permeable-Phenotype (%) [9]: 1%
Population Mitochondria Different-Phenotype (%) [9]: 16%
Population Mitotic Cells (%) [9]: 69%
Population Normal (%) [9]: 98%
Population Pyknosed Nuclei (%) [9]: 9%
Population Tubulin-Different-Phenotype (%) [9]: 11%
Total Cell Count [9]: 812
Population Apoptotic (%) [10]: 26%
Population Fragmented Nuclei (%) [10]: 9%
Population Healthy Nuclei (%) [10]: 83%
Population Hoechst High Intensity Objects (%) [10]: 3%
Population Mitochondria Different-Phenotype (%) [10]: 17%
Population Mitotic Cells (%) [10]: 73%
Population Normal (%) [10]: 96%
Population Pyknosed Nuclei (%) [10]: 7%
Population Tubulin-Different-Phenotype (%) [10]: 9%
Total Cell Count [10]: 753
Population Apoptotic (%) [11]: 32%
Population Fragmented Nuclei (%) [11]: 12%
Population Healthy Nuclei (%) [11]: 76%
Population Hoechst High Intensity Objects (%) [11]: 4%
Population Membrane Permeable-Phenotype (%) [11]: 1%
Population Mitochondria Different-Phenotype (%) [11]: 29%
Population Mitotic Cells (%) [11]: 67%
Population Normal (%) [11]: 95%
Population Pyknosed Nuclei (%) [11]: 11%
Population Tubulin-Different-Phenotype (%) [11]: 29%
Total Cell Count [11]: 729
Population Apoptotic (%) [12]: 33%
Population Fragmented Nuclei (%) [12]: 15%
Population Healthy Nuclei (%) [12]: 75%
Population Hoechst High Intensity Objects (%) [12]: 8%
Population Mitochondria Different-Phenotype (%) [12]: 37%
Population Mitotic Cells (%) [12]: 66%
Population Normal (%) [12]: 91%
Population Pyknosed Nuclei (%) [12]: 9%
Population Tubulin-Different-Phenotype (%) [12]: 34%
Total Cell Count [12]: 632
